ChEMBL document CHEMBL6177921, “Enhancing the antimycobacterial efficacy of pyridine-4-carbohydrazide: linkage to additional antimicrobial agents via oxocarboxylic acids” (RSC Med Chem, 2025)
Converted amounts (≈) assume the structure as drawn.

Key:
Type in all cases: functional
Mycobacterium avium [1] = assay: Antimycobacterial activity against INH/RIF/rifabutin/OFX/EMB resistant Mycobacterium avium CNCTC 330/88 assessed as bacterial growth inhibition incubated for 14 days by two-fold serial dilution method; conditions: CNCTC 330/88, 336 h, time 14 day
Summary of the method: (§1)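 M. avium CNCTC 330/88 (stock suspension dilution 10−5) grown in Šula's semisynthetic liquid medium; two-fold serial dilutions 1000 to 1 μM from DMSO stocks (final DMSO 1.0% v/v); final load 1.5 × 10^5 CFU mL−1; MIC read visually as lowest concentration giving complete growth inhibition after 14 and 21 days.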

Mycobacterium kansasii [2] = assay: Antimycobacterial activity against INH/RIF/rifabutin/OFX/EMB Mycobacterium kansasii CNCTC 6509/96 clinical isolate assessed as bacterial growth inhibition incubated for 7 days by two-fold serial dilution method; conditions: CNCTC 6509/96, 168 h, time 7 day
Summary of the method: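 Šula's liquid semisynthetic medium; M. kansasii clinical isolate 6509/96 used at stock dilution 10−4, final ~1.5 × 10^5 CFU mL−1. Two-fold dilutions ran 1000–1 μM with final DMSO 1.0% (v/v). MIC was read visually as complete growth inhibition after 7, 14 and 21 days.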

Mycobacterium kansasii [3] = assay: Antimycobacterial activity against multi-drug resistant Mycobacterium kansasii clinical isolate CNCTC 6509/96 assessed as bacterial growth inhibition incubated for 21 days by two-fold serial dilution method; conditions: CNCTC 6509/96, 504 h, time 21 day
Summary of the method: (§2)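 M. kansasii clinical isolate 6509/96 (stock dilution 10−4) in Šula's semisynthetic liquid medium; two-fold serial dilutions 1000 to 1 μM, DMSO final 1.0% v/v; final load 1.5 × 10^5 CFU mL−1; MIC read visually as complete growth inhibition at 7, 14 and 21 days.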

[4] = system: Mycobacterium tuberculosis; assay: Antimycobacterial activity against multidrug sensitive Mycobacterium tuberculosis H37Rv CNCTC 331/88 assessed as bacterial growth inhibition incubated for 14 days by two-fold serial dilution method; conditions: H37Rv CNCTC 331/88, 336 h, time 14 day
Mycobacterium avium [5] = assay: Antimycobacterial activity against INH/RIF/rifabutin/OFX/EMB resistant Mycobacterium avium CNCTC 330/88 assessed as bacterial growth inhibition incubated for 21 days by two-fold serial dilution method; conditions: CNCTC 330/88, 504 h, time 21 day; summary of the method: as §1
Mycobacterium kansasii [6] = assay: Antimycobacterial activity against multi-drug resistant Mycobacterium kansasii CNCTC 6509/96 clinical isolate assessed as bacterial growth inhibition incubated for 14 days by two-fold serial dilution method; conditions: CNCTC 6509/96, 336 h, time 14 day; summary of the method: as §2
[7] = system: Mycobacterium tuberculosis; assay: Antimycobacterial activity against Mycobacterium tuberculosis H37Rv CNCTC 331/88 assessed as bacterial growth inhibition incubated for 21 days by two fold serial dilution method; conditions: H37Rv CNCTC 331/88, 504 h, time 21 day
[8] = system: Trichophyton interdigitale; assay: Antifungal activity against Trichophyton interdigitale ATCC 9533 measured after 24 to 48 hrs by microdilution broth method; conditions: time 24-48 hrs
Candida parapsilosis [9] = assay: Antifungal activity against Candida parapsilosis CCM 8260 measured after 24 to 48 hrs by microdilution broth method; conditions: Lodderomyces parapsilosis, time 24-48 hrs
Summary of the method: (§3)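 Yeast broth microdilution per EUCAST, slightly modified. Medium was RPMI-1640 with 2% glucose, MOPS-buffered to pH 7.0. Compounds were tested at 0.98–500 μM with final DMSO ≤1.0% (v/v). Inoculum came from 18–24 h cultures, final ~1–5 × 10^5 CFU mL−1. Plates were incubated statically, dark and humidified, at 35 ± 2 °C. MIC was read visually at 24 and 48 h (no visible growth).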

Candida tropicalis [10] = assay: Antifungal activity against Candida tropicalis CCM 8264 measured after 24 to 48 hrs by microdilution broth method; conditions: time 24-48 hrs; summary of the method: as §3
[11] = system: Trichophyton interdigitale; assay: Antifungal activity against Trichophyton interdigitale CCM 8377 measured after 24 to 48 hrs by microdilution broth method; conditions: time 24-48 hrs
Aspergillus flavus = assay: Antifungal activity against Aspergillus flavus CCM 8363 measured after 24 to 48 hrs by microdilution broth method; conditions: time 24-48 hrs
Summary of the method: (§4)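 Filamentous fungi tested by broth microdilution per EUCAST with minor changes. Compounds were tested at 0.98–500 μM with final DMSO ≤1.0% (v/v). Plates were incubated statically, dark and humidified, at 35 ± 2 °C for 24 and 48 h. MIC was the lowest concentration showing no visible growth.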

Pichia kudriavzevii [12] = assay: Antifungal activity against Candida krusei CCM 8271 measured after 24 to 48 hrs by microdilution broth method; conditions: time 24-48 hrs; summary of the method: as §3
Candida tropicalis [13] = assay: Antifungal activity against Candida tropicalis ATCC 750 measured after 24 to 48 hrs by microdilution broth method; conditions: time 24-48 hrs; summary of the method: as §3
Candida albicans [14] = assay: Antifungal activity against Candida albicans ATCC 24443 measured after 24 to 48 hrs by microdilution broth method; conditions: time 24-48 hrs; summary of the method: as §3
Lichtheimia corymbifera = assay: Antifungal activity against Lichtheimia corymbifera CCM 8077 measured after 24 to 48 hrs by microdilution broth method; conditions: time 24-48 hrs; summary of the method: as §4
Aspergillus fumigatus = assay: Antifungal activity against Aspergillus fumigatus ATCC 204305 measured after 24 to 48 hrs by microdilution broth method; conditions: time 24-48 hrs; summary of the method: as §4
Candida parapsilosis [15] = assay: Antifungal activity against Candida parapsilosis ATCC 22019 measured after 24 to 48 hrs by microdilution broth method; conditions: Lodderomyces parapsilosis, time 24-48 hrs; summary of the method: as §3
Candida albicans [16] = assay: Antifungal activity against Candida albicans CCM 8320 measured after 24 to 48 hrs by microdilution broth method; conditions: time 24-48 hrs; summary of the method: as §3
Pichia kudriavzevii [17] = assay: Antifungal activity against Candida krusei ATCC 6258 measured after 24 to 48 hrs by microdilution broth method; conditions: time 24-48 hrs; summary of the method: as §3

SMILES	MIC (Mycobacterium avium [1])	MIC (Mycobacterium kansasii [2])	MIC (Mycobacterium kansasii [3])	MIC [4]	MIC (Mycobacterium avium [5])	MIC (Mycobacterium kansasii [6])	MIC [7]	MIC [8]	MIC (Candida parapsilosis [9])	MIC (Candida tropicalis [10])	MIC [11]	MIC (Aspergillus flavus)	MIC (Pichia kudriavzevii [12])	MIC (Candida tropicalis [13])	MIC (Candida albicans [14])	MIC (Lichtheimia corymbifera)	MIC (Aspergillus fumigatus)	MIC (Candida parapsilosis [15])	MIC (Candida albicans [16])	MIC (Pichia kudriavzevii [17])
Nc1ccc(S(=O)(=O)Nc2ccc(-c3ccccc3)cc2)cc1	≥ 1000 µM	250 µM (≈ 81.1 µg/mL)	500 µM (≈ 162 µg/mL)	500 µM (≈ 162 µg/mL)	≥ 1000 µM	250 µM (≈ 81.1 µg/mL)	500 µM (≈ 162 µg/mL)													
O=C(/C=N/NC(=O)c1ccncc1)Nc1ccc(S(=O)(=O)Nc2ncccn2)cc1	500 µM (≈ 213 µg/mL)	8 µM (≈ 3.4 µg/mL)	16 µM (≈ 6.81 µg/mL)	1 µM (≈ 0.425 µg/mL)	500 µM (≈ 213 µg/mL)	16 µM (≈ 6.81 µg/mL)	2 µM (≈ 0.851 µg/mL)													
COc1ccc(NS(=O)(=O)c2ccc(NC(=O)/C(C)=N/NC(=O)c3ccncc3)cc2)nn1	≥ 1000 µM	32 µM (≈ 15 µg/mL)	32 µM (≈ 15 µg/mL)	1 µM (≈ 0.469 µg/mL)	≥ 1000 µM	32 µM (≈ 15 µg/mL)	1 µM (≈ 0.469 µg/mL)	> 500 µM	> 500 µM	> 500 µM	> 500 µM	> 500 µM	> 500 µM	> 500 µM	> 500 µM	> 500 µM	> 500 µM	> 500 µM	> 500 µM	> 500 µM
C/C(=N\NC(=O)c1ccncc1)C(=O)Nc1ccc(S(=O)(=O)Nc2cc(C)on2)cc1	1000 µM (≈ 442 µg/mL)	16 µM (≈ 7.08 µg/mL)	32 µM (≈ 14.2 µg/mL)	0.5 µM (≈ 0.221 µg/mL)	≥ 1000 µM	32 µM (≈ 14.2 µg/mL)	1 µM (≈ 0.442 µg/mL)	> 500 µM	> 500 µM	> 500 µM	> 500 µM	> 500 µM	> 500 µM	> 500 µM	> 500 µM	> 500 µM	> 500 µM	> 500 µM	> 500 µM	> 500 µM
Nc1ccc(S(=O)(=O)Nc2ccc(Oc3ccccc3)cc2)cc1	1000 µM (≈ 340 µg/mL)	250 µM (≈ 85.1 µg/mL)	500 µM (≈ 170 µg/mL)	500 µM (≈ 170 µg/mL)	1000 µM (≈ 340 µg/mL)	500 µM (≈ 170 µg/mL)	500 µM (≈ 170 µg/mL)													
Cc1cc(C)nc(NS(=O)(=O)c2ccc(NC(=O)/C=N/NC(=O)c3ccncc3)cc2)n1	1000 µM (≈ 453 µg/mL)	8 µM (≈ 3.63 µg/mL)	16 µM (≈ 7.26 µg/mL)	1 µM (≈ 0.453 µg/mL)	≥ 1000 µM	16 µM (≈ 7.26 µg/mL)	2 µM (≈ 0.907 µg/mL)													
COC(=O)c1ccc(NS(=O)(=O)c2ccc(N)cc2)cc1O	> 1000 µM	1000 µM (≈ 322 µg/mL)	> 1000 µM	250 µM (≈ 80.6 µg/mL)	> 1000 µM	> 1000 µM	250 µM (≈ 80.6 µg/mL)													
O=C(/C=N/NC(=O)c1ccncc1)NNC(=O)c1ccncc1	1000 µM (≈ 312 µg/mL)	8 µM (≈ 2.5 µg/mL)	16 µM (≈ 5 µg/mL)	1 µM (≈ 0.312 µg/mL)	> 1000 µM	16 µM (≈ 5 µg/mL)	2 µM (≈ 0.625 µg/mL)													
NS(=O)(=O)c1ccc(NC(=O)/C=N/NC(=O)c2ccncc2)cc1	1000 µM (≈ 347 µg/mL)	16 µM (≈ 5.56 µg/mL)	32 µM (≈ 11.1 µg/mL)	1 µM (≈ 0.347 µg/mL)	≥ 1000 µM	32 µM (≈ 11.1 µg/mL)	2 µM (≈ 0.695 µg/mL)													
Nc1ccc(S(=O)(=O)Nc2ccc(Oc3ccc(Cl)cc3)cc2)cc1	1000 µM (≈ 375 µg/mL)	250 µM (≈ 93.7 µg/mL)	500 µM (≈ 187 µg/mL)	250 µM (≈ 93.7 µg/mL)	1000 µM (≈ 375 µg/mL)	500 µM (≈ 187 µg/mL)	500 µM (≈ 187 µg/mL)													
